Screening data: PubChem BioAssay, several laboratories
hiPSC survival – enhancers of single-cell hiPSC survival, primary screen, ATPlite luminescence | 100% = ROCK inhibitor wells, 0% = DMSO | survival enhancement, % at 20 µM | hit rate 0.044% among 360,000; in the data active means survival enhancement above about 18%;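 further: cells exposed to compounds for 16 hours before the ATP read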
TbMetRS inhib – T. brucei MetRS inhibitors, primary screen, biochemical, luminescence; methionyl-tRNA synthetase (Trypanosoma brucei brucei); purified T. brucei MetRS, ATP depletion, Kinase-Glo luminescence; inhibition, % at 11.9 µM; hit rate 0.4% among 360,000;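 active means inhibition above a per-plate cutoff of the control wells' mean inhibition plus 3 SD, cut at about 5.5% in these data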;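 further: 0% = DMSO wells median and 100% = median of wells with control inhibitor compound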
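System: purified T. brucei MetRS enzyme / Detection: Kinase-Glo luciferase luminescence reporting remaining unconsumed ATP / Medium: HEPES buffer with MgCl2, KCl, DTT, spermine, BSA, pyrophosphatase / Replication: singlicate, one well per compound / Evaluation: percent inhibition relative to median high and low control wells / Schedule: 2 h aminoacylation at 25 °C after 15 min preincubation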
MC4R ag barr – MC4R agonists recruiting beta-arrestin, primary screen, cell-based, luminescence, agonist arm of biased-ligand search; Melanocortin receptor 4 (Homo sapiens), P32245; U2OS MC4R beta-arrestin complementation; percent of melanotan II response, DMSO zero; activation, % at 8.9 µM; hit rate 0.98% among 360,000; AID 540308, 2011;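 active means activation above a per-plate cutoff, the mean activation of sample wells on that plate plus 3 SD, cut at about 8% in these data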
Target sequence (P32245 whole entry, looked up): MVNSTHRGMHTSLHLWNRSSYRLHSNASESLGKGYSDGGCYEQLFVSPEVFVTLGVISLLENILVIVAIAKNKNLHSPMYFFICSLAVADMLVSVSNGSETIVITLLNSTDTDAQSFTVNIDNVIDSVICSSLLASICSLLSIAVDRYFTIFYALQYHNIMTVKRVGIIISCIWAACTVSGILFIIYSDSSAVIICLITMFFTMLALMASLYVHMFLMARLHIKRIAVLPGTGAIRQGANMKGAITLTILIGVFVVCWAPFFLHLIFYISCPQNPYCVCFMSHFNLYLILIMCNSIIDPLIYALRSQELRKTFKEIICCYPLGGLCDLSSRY
MC4R antag cAMP – MC4R antagonists of cAMP signaling, primary screen, cell-based, TR-FRET, antagonist arm of biased-ligand search | Melanocortin receptor 4 (Homo sapiens), P32245 | MC4R-expressing cells, MTII-stimulated cAMP, LANCE TR-FRET | inhibition, % at 6.5 µM | hit rate 0.48% among 360,000;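 active means inhibition above its plate's cutoff, the mean of tested wells on that plate plus 3 SD, cut at about 29% in these data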;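 further: 0% = Melanotan II alone and 100% = Melanotan II plus saturating MCL0020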
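Material – human MC4R-expressing U2OS cells · Repeats – no replicates · Detection – TR-FRET with Eu-cAMP and labeled anti-cAMP, 671 nm · Times – compound 30 min, challenge 1 h, detection 1 h · Compound – single nominal compound dose of 6.5 µM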
ABCB6 inh 2 – ABCB6 transporter inhibitors, primary screen, K562-ABCB6 cells, flow cytometry, MLPCN library. hit rate 0.19% among 360,000. fluorescence ratio to DMSO, % at 10 µM. ATP-binding cassette sub-family B member 6 (Homo sapiens), Q9NP58. K562-ABCB6 porphyrin accumulation, 1 h; hits give low values;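 active means fluorescence ratio to DMSO below 75%, the collection mean minus 3 SD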;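 further: signal is porphyrin accumulated inside mitochondria; 100% equals median channel fluorescence of DMSO control wells; lower ratio means ABCB6 inhibition with less porphyrin fluorescence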
Exocytosis inh – LAMP-1 surface exposure blockers, TALL-104 cells – cell-based, flow cytometry, MLPCN library, primary screen; inhibition, % at 10 µM; AID 651702, 2012; TALL-104 LAMP-1 surface exposure; cells stimulated with thapsigargin and PMA; hit rate 0.66% among 360,000;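 active means inhibition above about 55%, limit read from the data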
Starred values were filed as active, the others as inactive; . = not tested or not shown. Rows were chosen to be rich in hits. Some 2.6% of all compounds tested hit in one or more screens of this group.

SMILES	hiPSC survival	TbMetRS inhib	MC4R ag barr	MC4R antag cAMP	ABCB6 inh 2	Exocytosis inh
CCCCCC1C(C(=O)OCC)C(=O)NC1(C(=O)OCC)C(=O)OCC (stereo unspecified)	0	0	2	-1	98	95*
CCc1cc2cc(C(=O)Nc3ccccc3F)sc2s1	-1	0	9.0*	-2	97	-7
COC(=O)c1cc(S(=O)(=O)NCC2CCN(CCc3cccs3)CC2)c[nH]1	0	1	-2	1	97	-1
CC1(C)CC(=O)C(C(O)c2cccc([N+](=O)[O-])c2)C(C)(C)N1 (stereo unspecified)	0	0	-1	1	93	6
O=C(CN1C(=O)C(=O)c2ccccc21)NCCc1ccccc1	2	0	-3	-4	96	1
COc1ccccc1NS(=O)(=O)c1cccc(C(=O)N/N=C/c2c(C)nn(-c3ccccc3)c2N2CCCC2)c1	2	-1	-3	14	74*	-2
CCOC(=O)c1c(NC(=O)Cn2nc(C(=O)O)c3ccccc3c2=O)sc(C)c1C	0	0	9.0*	-2	99	24
CCC(C(=O)Nc1ccc2[nH]ncc2c1)c1ccccc1 (stereo unspecified)	62*	0	-2	14	108	-2
Nc1cc2nsnc2cc1Br	-4	12*	4	21	106	24
COc1ccc(CN(C)C(=O)c2ccc(OCC(=O)Nc3cccc(C(F)(F)F)c3)c(OC)c2)cc1	1	0	5	7	89	-4
O=C(Cc1cccs1)N[C@@H]1c2ccccc2CC[C@H]1OCc1ccccc1	1	-2	1	4	97	3
Cc1nc2sc(C(=O)Nc3ccccc3)c(N)c2c(C)c1[N+](=O)[O-]	-2	0	9.3*	-9	94	-8
COc1ccc(S(=O)(=O)N(C)C[C@H]2OCc3cn(nn3)CCCC(=O)N([C@H](C)CO)C[C@@H]2C)cc1	5	-2	1	3	95	8
CCn1c(Cc2ccccc2)nnc1SCC(=O)Nc1ccc2c(c1)OCCO2	-2	-1	-1	1	101	-2
Cc1nc2ccccn2c1C(=O)N=Nc1c(O)n(CCC(C)C)c2ccccc12	0	0	2	17	90	71*
CC(=O)N(C1=C(Cl)C(=O)c2ccccc2C1=O)C1CCCCC1	0	0	-2	10	117	90*
CCOc1ccc(/C=C/C(=O)Nc2ccccc2C(F)(F)F)cc1	2	0	8.8*	7	97	-5
Cc1ccc(NC(=O)/C(=C/c2cccc([N+](=O)[O-])c2)NC(=O)C2CCCCC2)cc1	-4	0	0	5	72*	-3
CC(CCc1ccccc1)NC(=O)COC(=O)c1ccc([N+](=O)[O-])cc1 (stereo unspecified)	0	0	-1	8	95	2
Cc1cc(C(=O)NNC(=O)C(CCC(N)=O)NS(=O)(=O)c2ccc(Cl)cc2)c(C)o1 (stereo unspecified)	-2	0	0	1	93	6
COc1cccc(-c2nc(NCC3CCCO3)c3ccccc3n2)c1O (stereo unspecified)	1	-1	-1	12	93	2
CSc1ncccc1C(=O)OCC(=O)NC1CCC(C)CC1 (stereo unspecified)	1	0	-4	5	94	3
COC(=O)C(C)Oc1cc(OC(C)C(=O)OC)c2c(-c3ccccc3)cc(=O)oc2c1 (stereo unspecified)	1	-1	1	14	97	63*
CC1(C(=O)NS(=O)(=O)c2cccc(Cl)c2)CCN1C(=O)Cc1ccc(Cl)cc1Cl (stereo unspecified)	1	0	-1	5	95	9
CC12CC3(C)CC(C)(C1)CC(C(=O)NC(=S)N1CCOCC1)(C2)C3	-3	0	8.7*	7	104	-5
SMILES	hiPSC survival	TbMetRS inhib	MC4R ag barr	MC4R antag cAMP	ABCB6 inh 2	Exocytosis inh
O=C(NCc1cccnc1)/C(=C\c1ccc(-c2ccc(Cl)c(Cl)c2)o1)S(=O)(=O)c1ccccc1	-4	0	0	27	88	101*
CC1=CN2C(=N)/C(=C/c3ccco3)C(=O)N=C2S1	-2	0	-3	9	89	-6
CN(CC(=O)Nc1cc(Cl)cc(Cl)c1)Cc1cccs1	0	0	0	8	93	15
CC(C)n1c(CSCc2ccc(Cl)cc2Cl)n[nH]c1=S	5	1	5	3	104	2
Cc1cc(C)cc(OCC(=O)Nc2ccc(N3CCCCC3)cc2)c1	0	0	8.8*	6	101	-4
COc1cc(C(=O)N2CCCCC2c2cc(C(=O)Nc3ccccc3)no2)cc(OC)c1C (stereo unspecified)	0	0	0	9	93	-8
Cc1coc2c(C)c3oc(=O)cc(-c4ccccc4)c3cc12	2	0	2	11	150	1
COc1ccccc1CN1CCNC(=O)C1CC(=O)NCC1CCOCC1 (stereo unspecified)	0	0	-2	19	97	-4
CC(C)(C)C1CCc2sc(C(=O)NNC(=O)CCl)cc2C1 (stereo unspecified)	-4	0	19*	11	98	-1
CCOC(=O)C(=N/O)/C(C)=N/NC(=O)C(=O)Nc1cc(Cl)ccc1Cl	0	0	-3	3	97	78*
CCOc1ccc(CNC(=O)C2CCN(c3nnc(C)c4c(C)n(-c5ccc(C)cc5)nc34)CC2)cc1	-1	0	8	-3	107	43
Cc1ccc(-n2[nH]c(C)c(CCC#N)c2=O)cc1	0	-1	-1	-3	95	2
CCc1ccc(-c2nc(CN3CCC(C(=O)N4CCN(c5ccccc5)CC4)CC3)c(C)o2)cc1	-1	-1	9.5*	9	103	-1
CC1CCN(S(=O)(=O)c2c[nH]c(=O)[nH]c2=O)CC1	0	0	0	-4	96	30
O=C(Nc1ccc([N+](=O)[O-])cc1)Nc1ccc(N2CCOCC2)c2nonc12	0	0	-2	10	97	77*
COc1ccc(Cl)cc1NC(=O)Cn1nnc(C(=O)NCc2ccc3c(c2)OCO3)c1N	0	-1	8.6*	4	94	5
O=C(C(=O)N1CCC(c2ccccc2)CC1)c1ccc(F)c(F)c1	.	0	.	.	.	-6
